Measured values reported in PubChem BioAssay AID624268 (The Scripps Research Institute Molecular Screening Center, 2012).
The whole screen tested about 360,000 compounds, of which about 1,500 (0.42%) were called active.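 Rule for the calls: active = inhibition above a per-plate cutoff of the control wells' mean inhibition plus 3 SD (cut at about 5.5% in these data); inactive = the rest.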 The full list was thinned out, with actives kept by preference.

The compounds below were run on methionyl-tRNA synthetase (Trypanosoma brucei brucei) (assay: inhibition of trypanosome methionyl-tRNA synthetase – biochemical, luminescence, primary screen (AID 624268;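 note: 0% = DMSO wells median and 100% = median of wells with control inhibitor compound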)). Conditions: purified T. brucei MetRS, ATP depletion, Kinase-Glo luminescence; at 11.9 µM; active compounds read high.
Outline: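 Material: parasite MetRS enzyme / Replication: singlicate, one well per compound / Signal: luminescence of leftover ATP / Schedule: 2 h aminoacylation at 25 °C after 15 min preincubation / Medium: HEPES-MgCl2-KCl buffer plus DTT, spermine, BSA, pyrophosphatase / Doses: 11.9 µM single point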

inhibition, inactive:
CCN(CC)S(=O)(=O)c1ccc2nc(COC(=O)c3n[nH]c4ccccc34)[nH]c2c1 -0.9%
COc1ccc(NC2CCCN(C(=O)c3ccncc3)C2)cc1 (configuration not stated) -0.58%
O=C(Nc1cccc(Cl)c1)Nc1ccccc1NS(=O)(=O)c1cccs1 -0.14%
CC1(C(=O)NS(=O)(=O)c2ccccc2)CCN1C(=O)C1CCCCC1 (configuration not stated) -0.08%
Cc1ccnc(NC(=O)Cn2ccc([N+](=O)[O-])n2)c1 1.25%
Cc1ccc(C(O)c2ncc(-c3ccccc3F)[nH]2)cc1F (configuration not stated) -0.2%
CCOc1ncccc1C(=O)N(C)CC(=O)Nc1ccc(F)cc1 -0.63%
CCCn1c(=N)n(CC(=O)c2ccc(Cl)c(Cl)c2)c2ccccc21 1.04%
Cc1ccc(C(=O)Nc2ccc(C)c(S(=O)(=O)N(C)C)c2)s1 -0.69%
Cc1ccc2[nH]cc(CCCN3C(=O)c4ccccc4C3=O)c2c1 -0.1%
O=C(c1cccs1)C1C(c2ccc(Br)cc2)NC(=S)NC1(O)C(F)(F)F (configuration not stated) 0.24%
Cn1nc(C(F)(F)F)c(-c2ccc(F)cc2)c1NC(=O)CSCC(=O)O -1.21%
CCC(=O)N1CCC(C)(C(=O)Nc2cc(OC)c(OC)c(OC)c2)C1 (configuration not stated) 0.06%
Brc1cnc2ccccc2c1N1CCCCC1 -0.62%
Cc1ccc(OCCOCCOc2ccc(Br)cc2/C=N\NC(=O)c2ccncc2)cc1 0.03%
NCCCCCC(=O)N/N=C/c1ccc2nccnc2c1 -0.25%
COc1ccc(CCNC(=O)CCc2ccccc2O)cc1OC -0.3%
COc1ccc(CCNC(=O)C2CC3Cn4c(nc5cc(C)c(C)cc54)C3N2C)cc1 (configuration not stated) 0.64%
Cn1nc(-c2ccc(Cl)cc2)c2cc(C(=O)NCc3ccco3)sc21 2.08%
COCCNC(=O)CN1C(=O)CSc2ncccc21 0.04%
Cc1nc(-c2ccc(Cl)cc2)sc1C1(C)CC(c2ccc(Br)cc2)=NO1 (configuration not stated) 0.57%
O=C(CSc1nc(-c2ccccc2)cs1)Nc1cccc([N+](=O)[O-])c1 -0.12%
CCCc1nnc(NC(=O)CCC(=O)NC2CC2)s1 0.11%
CCCNS(=O)(=O)c1ccc2c(c1)CCCN2C(C)=O -0.19%
CC(C)C1C2=C(CC(C)(C)CC2=O)ON1c1ccccc1 (configuration not stated) 0.41%
CCCn1cc(S(=O)(=O)c2ccc(C)cc2)c(=O)c2cc(OCC)ccc21 -0.04%
CN(C(=O)CSc1nnc(-c2ccc(C(C)(C)C)cc2)n1C)C1CCS(=O)(=O)C1 (configuration not stated) -0.23%
Nc1ccccc1Sc1cc(Cl)nnc1Cl 1.75%
C[C@H]1CN([C@@H](C)CO)C(=O)c2cc(-c3ccccc3F)cnc2O[C@H]1CN(C)C(=O)C1CCOCC1 -1.85%
O=C(COC(=O)c1ccc(F)cc1F)Nc1ncccn1 0.09%
Cc1c(NC(=O)Nc2cccc([N+](=O)[O-])c2)c(=O)n(-c2ccccc2)n1C -0.43%
CCOc1ccc2c(c1)c(=O)c(S(=O)(=O)c1ccc(C)cc1)cn2CC -0.11%
Cc1cc(=O)n2nc(N3CCC(C(=O)Nc4c(F)c(F)c(F)c(F)c4F)CC3)sc2n1 -0.7%
Cc1ccc(NCc2n[nH]c(=S)n2-c2ccccc2)cc1Cl -0.41%
C#CCNC(=O)C[C@@H]1C[C@@]2(C(=O)OCC)CCCC=C2N(Cc2ccco2)C1=O -0.95%
CCCCc1nnc(NC(=O)CS(=O)(=O)Cc2ccccc2)s1 -0.35%
O=c1c(-c2ccc(Cl)cc2)[n+]([O-])c2ccccc2n1OCc1nc2ccccc2[nH]1 -0.49%
CSc1ncccc1C(=O)NCC(c1ccco1)N1CCCCC1 (configuration not stated) 0.26%
O=C1c2ccccc2[C@@H]2C[C@@H](O)[C@H](Nc3ccccc3Cl)CCN12 -0.62%
COc1ccc(OC)c(NC(=O)Cn2c(=O)oc3ccccc32)c1 -0.7%
COCc1nnc(NC(=O)CS(=O)(=O)Cc2ccccc2)s1 0.23%
CCNC(=O)CC1C(=O)N(c2ccc(OC)cc2)C(=O)N1CCOC (configuration not stated) -0.58%
Cc1ccc(-c2nc(COC(=O)c3c(C)noc3C)cs2)cc1 -0.6%
CCCCCn1nnnc1C1c2ccccc2C(=O)N1Cc1ccco1 (configuration not stated) -0.27%
COc1cc(/C=N\NC(=O)c2nonc2N)c(OC)cc1Br -0.27%
O=C(O)C1CCN(c2ccc([N+](=O)[O-])cc2[N+](=O)[O-])CC1 0.21%
CCCNC(=O)C1(C)CCN(C(=O)c2ccc(F)cc2Cl)C1 (configuration not stated) -0.42%

inhibition, active:
CCCCN1C[C@H](c2ccc(Br)cc2)[C@@H](CC(=O)Nc2ccc(Br)cc2)C1=O 38.6%
O=C(Nc1ccccc1)Nc1nnc(COc2ccccc2F)s1 17.3%
OC(c1cc(Cl)cc(Cl)c1)c1ncc(-c2ccccc2C(F)(F)F)[nH]1 (configuration not stated) 58%
O=C(NNc1cc(Cl)cc(Cl)c1)c1c(F)cccc1Cl 45.1%
O=C(NCCN1CCOCC1)c1ccccc1N1C(=O)[C@@H]2Cc3c([nH]c4ccccc34)C(c3cccc(Cl)c3)N2C1=O (some centres not stated) 11.4%
Cn1c(CCCOc2ccc(Cl)cc2Cl)n[nH]c1=S 7.11%
Cc1ccc(CNC(=O)CSc2nnc3c(n2)[nH]c2ccc(F)cc23)cc1 15.6%
O=C(Cn1c2[n+](c3ccc(C(F)(F)F)cc31)CCCCC2)Nc1c(F)cccc1F 17.2%
O=S(=O)(c1ccc(Br)cc1)N1CCC(c2nc3ccccc3[nH]2)CC1 7.1%
O=C(NCC(O)c1nc2ccccc2[nH]1)c1ccc(Br)cc1 (configuration not stated) 21%
